Legend:
Homo sapiens [1] = species on record: Homo sapiens; assay: The compound was tested for their ability to inhibit ADP-stimulated platelet aggregation in human platelet rich plasma; type: functional
Summary of the method: (§1)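 IC50 for inhibition of ADP-induced aggregation in human platelet-rich plasma, determined in three donors.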

Canis familiaris [2] = assay: Inhibition of ex vivo platelet aggregation in dogs after 24 hr of administration of iv bolus dose of 0.025 mg/kg; type: functional; conditions: Canis lupus familiaris
Summary of the method: (§2)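 Dogs received an iv bolus, mostly 0.025 mg/kg, with some tested at 0.05 mg/kg. Blood was sampled at 1, 5 and 24 h postdose. Ex vivo platelet aggregation was stimulated with ADP (100 μM) and reported as % inhibition; n = 2.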

Canis familiaris [3] = assay: Compounds having IC50 values less than 100 nM in the PRP assay were assessed for their ability to inhibit ex vivo platelet aggregation in dogs after 5 hr of administration of iv bolus dose of 0.025 mg/kg; type: functional; conditions: Canis lupus familiaris; summary of the method: as §2
Canis familiaris [4] = species on record: Canis familiaris; assay: The compound was tested for their ability to inhibit ADP-stimulated platelet aggregation in dog platelet rich plasma; type: functional; conditions: Canis lupus familiaris
[5] = target: Integrin alpha-IIb/beta-3 (Canis familiaris); assay: Dissociation constant for activated Fibrinogen Receptor
[6] = target: Integrin alpha-IIb/beta-3 (Canis familiaris); assay: Dissociation constant for unactivated Fibrinogen Receptor
[7] = target: Integrin alpha-IIb/beta-3 (Canis familiaris); assay: as above; remark: listed apart in the source
Canis familiaris [8] = assay: Inhibition ex vivo platelet aggregation by the compound in dogs after 5 hr of administration of iv bolus dose of 0.025 mg/kg; type: functional; conditions: Canis lupus familiaris; summary of the method: as §2
[9] = target: Integrin alpha-IIb/beta-3 (Canis familiaris); assay: Dissociation constant for activated Fibrinogen Receptor; remark: listed apart in the source
Homo sapiens [10] = species on record: Homo sapiens; assay: The compound was tested against free acid of DMP 754 to inhibit ADP-stimulated platelet aggregation in human platelet rich plasma; type: functional; summary of the method: as §1
Canis familiaris [11] = assay: Inhibition of ex vivo platelet aggregation by the compound in dogs after 1 hr of administration of iv bolus dose of 0.025 mg/kg; type: functional; conditions: Canis lupus familiaris; summary of the method: as §2
Canis familiaris [12] = species on record: Canis familiaris; assay: The compounds were tested for their ability to inhibit ADP-stimulated platelet aggregation in dog platelet rich plasma; type: functional; conditions: Canis lupus familiaris
[13] = target: Integrin alpha-IIb/beta-3 (Canis familiaris); assay: Dissociation constant for unactivated Fibrinogen Receptor; remark: listed apart in the source
Canis familiaris [14] = assay: Inhibition ex vivo platelet aggregation by the compound in dogs after 6 hr of administration of oral dose of 0.3 mg/kg; conditions: Canis lupus familiaris
Canis familiaris [15] = assay: Inhibition ex vivo platelet aggregation by the compound in dogs after 24 hr of administration of oral dose of 0.3 mg/kg; conditions: Canis lupus familiaris
Canis familiaris [16] = assay: Inhibition ex vivo platelet aggregation by the compound in dogs after 1 hr of administration of oral dose of 0.3 mg/kg; conditions: Canis lupus familiaris

| SMILES | IC50 (Homo sapiens [1]) | further results |
| --- | --- | --- |
| N=C(N)c1ccc(C2=NOC(CC(=O)NC[C@H](NS(=O)(=O)c3ccc(Br)cc3)C(=O)O)C2)cc1 (stereo not given in full) | 51 nM |  |
| CC(=O)Nc1cnc(S(=O)(=O)N[C@@H](CNC(=O)CC2CC(c3ccc(C(=N)N)cc3)=NO2)C(=O)O)s1 (stereo not given in full) | 53 nM | inhibition in vivo at 0.025 mg/kg (Canis familiaris [2]): 68% |
| N=C(N)c1ccc(C2=NOC(CC(=O)NC[C@H](NS(=O)(=O)c3cnn(-c4ccccc4)c3)C(=O)O)C2)cc1 (stereo not given in full) | 72 nM |  |
| N=C(N)c1ccc(C2=NO[C@@H](CC(=O)NC[C@H](NS(=O)(=O)c3ccccc3)C(=O)O)C2)cc1 | 190 nM |  |
| N=C(N)c1ccc(C2=NOC(CC(=O)NC[C@H](NS(=O)(=O)NCCc3ccccc3)C(=O)O)C2)cc1 (stereo not given in full) | 70 nM |  |
| CN(Cc1ccccc1)S(=O)(=O)N[C@@H](CNC(=O)CC1CC(c2ccc(C(=N)N)cc2)=NO1)C(=O)O (stereo not given in full) | 86 nM |  |
| N=C(N)c1ccc(C2=NOC(CC(=O)NC[C@H](NS(=O)(=O)c3cccs3)C(=O)O)C2)cc1 (stereo not given in full) | 24 nM |  |
| N=C(N)c1ccc(C2=NOC(CC(=O)NC[C@H](NS(=O)(=O)c3cccc(C(F)(F)F)c3)C(=O)O)C2)cc1 (stereo not given in full) | 120 nM |  |
| N=C(N)c1ccc(C2=NOC(CC(=O)NC[C@H](NS(=O)(=O)c3ccccc3-c3ccccc3)C(=O)O)C2)cc1 (stereo not given in full) | 80 nM | inhibition in vivo at 0.025 mg/kg (Canis familiaris [2]): 65% |
| Cc1ccccc1S(=O)(=O)N[C@@H](CNC(=O)CC1CC(c2ccc(C(=N)N)cc2)=NO1)C(=O)O (stereo not given in full) | 41 nM | inhibition in vivo at 0.025 mg/kg (Canis familiaris [2]): 99%; inhibition in vivo at 0.025 mg/kg (Canis familiaris [3]): 97% |
| Cc1noc(C)c1S(=O)(=O)N[C@@H](CNC(=O)C[C@@H]1CC(c2ccc(C(=N)N)cc2)=NO1)C(=O)O | 29 nM | Kd [7]: 3.7 nM; IC50 (Canis familiaris [4]): 21 nM; Kd [5]: 2.7 nM |
| CCCCOC(=O)N[C@@H](CNC(=O)C[C@H]1CC(c2ccc(C(=N)N)cc2)=NO1)C(=O)OC [ROXIFIBAN] |  | inhibition in vivo at 0.025 mg/kg (Canis familiaris [8]): 38%; Kd [9]: 2.83 nM; IC50 (Homo sapiens [10]): 50 nM; inhibition in vivo at 0.025 mg/kg (Canis familiaris [11]): 100%; IC50 (Canis familiaris [12]): 27 nM; Kd [13]: 2.36 nM; inhibition in vivo at 0.3 mg/kg (Canis familiaris [14]): 76%; inhibition in vivo at 0.3 mg/kg (Canis familiaris [15]): 11%; inhibition in vivo at 0.3 mg/kg (Canis familiaris [16]): 54% |
| Cc1cccc(S(=O)(=O)N[C@@H](CNC(=O)C[C@@H]2CC(c3ccc(C(=N)N)cc3)=NO2)C(=O)O)c1 |  | inhibition in vivo at 0.025 mg/kg (Canis familiaris [2]): 16% |
| N=C(N)c1ccc(C2=NOC(CC(=O)NC[C@H](NS(=O)(=O)c3cccc(Br)c3)C(=O)O)C2)cc1 (stereo not given in full) | 60 nM |  |
| Cc1ccc(S(=O)(=O)N[C@@H](CNC(=O)CC2CC(c3ccc(C(=N)N)cc3)=NO2)C(=O)O)cc1 (stereo not given in full) | 37 nM |  |

Continued, in another order:

| IC50 (Homo sapiens [1]) | SMILES | further results |
| --- | --- | --- |
| 42 nM | CCCCS(=O)(=O)N[C@@H](CNC(=O)CC1CC(c2ccc(C(=N)N)cc2)=NO1)C(=O)O (stereo not given in full) |  |
| 69 nM | Cc1cccc(S(=O)(=O)N[C@@H](CNC(=O)Cc2cc(-c3ccc(C(=N)N)cc3)no2)C(=O)O)c1 |  |
| 160 nM | Cc1ccc(S(=O)(=O)N[C@@H](CNC(=O)CC2CC(c3ccc(C(=N)N)cc3)=NO2)C(=O)O)o1 (stereo not given in full) |  |
| 120 nM | Cc1noc(C)c1S(=O)(=O)N[C@H](CNC(=O)C[C@@H]1CC(c2ccc(C(=N)N)cc2)=NO1)C(=O)O | IC50 (Canis familiaris [4]): 170 nM; Kd [5]: 186 nM; Kd [6]: 253 nM |
| 110 nM | Cc1ccccc1S(=O)(=O)N[C@@H](CNC(=O)C[C@@H]1CC(c2ccc(C(=N)N)cc2)=NO1)C(=O)O |  |
| 170 nM | N=C(N)c1ccc(C2=NOC(CC(=O)NC[C@H](NS(=O)(=O)c3ccc(C(F)(F)F)cc3)C(=O)O)C2)cc1 (stereo not given in full) |  |
| 110 nM | Cn1cnc(S(=O)(=O)N[C@@H](CNC(=O)CC2CC(c3ccc(C(=N)N)cc3)=NO2)C(=O)O)c1 (stereo not given in full) |  |
